# V1aR counter: agonists of human V1a receptor, primary screen, counter-screen for OXTR agonist project, fluorescence, CHO-V1R cells | Vasopressin V1a receptor (Homo sapiens), P37288 | Fluo-8 calcium fluorescence, agonist mode; 0% DMSO, 100% 3 nM vasopressin | activation, % at 3 µM | 0.25% of 320,000 active | AID 2797, 2010;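 active = activation above the mean activation of all tested compounds plus 3 SD, per screening run, cut at about 20% in these data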;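 note: signal is peak over basal fluorescence ratio across a 100 second FLIPR read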
# TAAR1 ag: human TAAR1 agonists, primary screen, Fluo-8 calcium fluorescence, CHO RD-HGA16 cells; Trace amine-associated receptor 1 (Homo sapiens), Q96RJ0; vehicle wells 0%, saturating PEA agonist 100%; activation, % at 3 µM; 0.99% of 360,000 active; AID 624467, 2012;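 active = activation above the mean activation of all test compounds in the run plus 3 SD, cut at about 38% in these data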
# Target sequence (Q96RJ0 whole entry, looked up): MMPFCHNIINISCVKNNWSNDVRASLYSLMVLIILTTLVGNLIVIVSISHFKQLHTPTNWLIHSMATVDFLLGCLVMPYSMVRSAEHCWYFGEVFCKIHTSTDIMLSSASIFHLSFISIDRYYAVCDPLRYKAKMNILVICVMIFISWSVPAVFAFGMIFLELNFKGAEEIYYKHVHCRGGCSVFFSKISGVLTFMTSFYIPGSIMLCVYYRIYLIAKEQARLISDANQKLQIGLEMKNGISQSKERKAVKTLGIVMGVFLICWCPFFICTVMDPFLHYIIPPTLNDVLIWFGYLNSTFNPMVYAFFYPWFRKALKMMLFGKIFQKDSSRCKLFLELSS
#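 System: CHO-derived RD-HGA16 cells with stable Gα16 and human TAAR1 / Times: 17-24 h plating, Fluo-8 75 min 37 °C, 30 min RT / Technique: calcium-sensitive Fluo-8 signal, excitation 470-495, emission 515-575 nm / Measure: % activation relative to PEA EC100 response / Benchmarks: DMSO and PEA EC100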
# OXTR potentiate: human OXTR potentiators, primary screen, fluorescence, CHO-OTR cells, Fluo-8 calcium. activation, % at 3 µM. Oxytocin receptor (Homo sapiens), P30559. 0.061% of 320,000 active. Fluo-8 calcium fluorescence, potentiator mode; 0% = oxytocin EC15, 100% = EC100;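 active = activation above that plate's cutoff, the mean activation of tested compounds plus 3 SD, cut at about 6.6% in these data, passing the limit was not always enough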;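 note: 100% uses oxytocin at 75 nM as the full agonist control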
#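 Measured by – Fluo-8 calcium dye fluorescence · Test system – human OTR in CHO cells · Dosing – one concentration, 3.0 µM compound · Controls – EC15 oxytocin alone as 0%, 75 nM oxytocin as 100% · Evaluation – normalized max/min fluorescence ratio, % activation · Timing – 6 min pre-incubation, 100 s read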
# OXTR ag: human OXTR agonists, primary screen, fluorescence, CHO-OTR cells, Fluo-8 calcium; Oxytocin receptor (Homo sapiens), P30559; Fluo-8 calcium fluorescence; normalized: DMSO 0%, oxytocin 100%; activation, % at 3 µM; 0.32% of 320,000 active; AID 2435, 2010;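 active = activation above the mean of all tested compounds plus 3 SD, cutoff set per screening run, cut at about 20% in these data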;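 note: peak over basal fluorescence ratio from a 100 s FLIPR kinetic read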
# TAAR1 antag: human TAAR1 antagonists, primary screen, Fluo-8 calcium fluorescence, CHO RD-HGA16 cells; Trace amine-associated receptor 1 (Homo sapiens), Q96RJ0; antagonist; inhibition, % at 3 µM; 1.5% of 360,000 active;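 active = inhibition above a per-plate cutoff, the mean inhibition of test compounds on that plate plus 3 SD, cut at about 49% in these data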;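 note: 0% = DMSO plus EC80 beta-PEA response and 100% = DMSO alone without agonist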
#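 Assay system: RD-HGA16 CHO cells with stable hTAAR1 and Gα16 / Reagent: EC80 β-phenethylamine stimulus / Doses: 3 µM, single point / Timing: dye loading 75 min at 37 °C, then 30 min room temperature / Measured by: Fluo-8 intracellular calcium dye fluorescence, real-time kinetic reads / Controls: vehicle wells and EC80 agonist wells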
# * marks the source's active call; other numbers are inactive results; . = not tested or not shown. Sampled rows, rich in hits. Any-hit rate of the full collection: about 2.3%.
SMILES,V1aR counter,TAAR1 ag,OXTR potentiate,OXTR ag,TAAR1 antag
COc1ccc(C(C(=O)NCc2ccccc2)N(Cc2ccco2)C(=O)c2cnccn2)cc1 (centres undefined),0.3,14.6,-9.2,2.2,53.4*
Cn1c(CCNS(=O)(=O)c2ccccc2)nc2cc([N+](=O)[O-])ccc21,2.4,5.2,-7.6,2.7,-0.4
O=C(CN(Cc1ccccc1F)S(=O)(=O)c1ccc(Cl)cc1)NCC1CCCO1 (centres undefined),0.0,-0.4,-2.5,0.1,-3.2
COC(=O)CSc1nnc(NC(=O)c2ccc3c(c2)OCO3)s1,-0.3,1.6,-4.7,0.4,-0.1
COc1ccc(CN2C(=O)c3ccccc3C2(C)c2nc3ccccc3[nH]2)cc1 (centres undefined),.,1.9,.,.,-10.9
O=C(CNC(=O)c1ccccc1)OCC(=O)c1c[nH]c2ccccc12,0.2,39.7*,2.1,0.2,21.9
O=C(CSc1ccc(-c2nc3ccccc3[nH]2)cn1)Nc1ccc(S(=O)(=O)N2CCCC2)cc1,3.6,7.9,-7.7,0.9,51.2*
CC1=NN(c2ccccc2)C(=O)/C1=C\N1CC(C)OC(C)C1 (centres undefined),0.1,98.4*,2.0,0.6,70.0*
COc1ccc([C@@H]2[C@@H]3C(=O)N(C(C)(C)C)C(=O)[C@@H]3[C@]3(C)C(=O)N(c4ccc(C)cc4)C(=O)N23)cc1,-0.8,2.5,-4.3,-1.8,8.4
COc1ccc(/C=N/NC(=O)c2cccc([N+](=O)[O-])c2)cc1OC(=O)c1ccc(C)cc1,-0.2,-0.6,-19.6,-2.1,14.6
C/C(=N\NC(=O)c1ccc(O)cc1)c1ccc(N2CCOCC2)cc1,0.1,2.5,4.5,0.8,18.6
COc1ccccc1CNC(=S)NC1CCCC1,1.1,3.6,-1.3,-0.9,-9.0
CN1C(=O)CSc2ccc(NC(=O)N3CCc4ccccc43)cc21,-0.2,19.6,-2.4,-0.6,55.5*
COc1cc2nc(CN(C)Cc3nc4ccccc4c(=O)[nH]3)[nH]c(=O)c2cc1OC,0.1,7.0,3.2,1.3,-17.0
CCOc1cc(N(CC)CC)ccc1/C=C(/C#N)c1nc2ccccc2[nH]1,115.8*,48.3*,-24.4,114.1*,91.8*
COCCNc1ncnc2c1ncn2[C@H]1CN(Cc2ccc(Cl)cc2)C[C@@H](CO)O1,.,2.5,.,.,-10.2
CCOc1ccc(OCCOCCN2CCc3ccccc3C2)cc1,0.3,33.4,1.4,0.2,-13.2
COc1cccc(-c2c(C(=O)N/N=C/c3ccc(C)o3)nnn2-c2nonc2N)c1,4.5,41.6*,-8.5,4.1,26.9
C=CCn1c(CSCc2ccc(C)cc2)nnc1SCC(=O)NCc1ccccc1,1.2,17.5,-23.5,-2.4,50.2*
COc1ccc2c(c1)[nH]c1c(=O)n(Cc3ccccn3)cnc12,-1.1,1.8,5.6,-0.2,4.7
COc1ccnc(Oc2cccc(C(F)(F)F)c2)c1C(=O)N/C=N/OCc1ccccc1F,5.1,18.8,-4.4,3.0,53.7*
Nc1cccc(-c2cn(-c3cc4cc(C#CC5(O)CCCCC5)ccc4oc3=O)nn2)c1,1.8,29.7,-7.1,2.9,57.8*
Cc1ccc(C)c(C(O)c2ncc(-c3ccc(C(F)(F)F)cc3)[nH]2)c1 (centres undefined),.,21.6,.,.,48.7*
O=[N+]([O-])c1ccc(NC(=S)NCc2ccncc2)cc1,10.7,17.8,-13.2,8.8,11.4
Cc1ccc(C)c(NC(=O)Nn2cnnc2)c1,0.2,1.1,-3.8,0.0,-9.2
SMILES,V1aR counter,TAAR1 ag,OXTR potentiate,OXTR ag,TAAR1 antag
O=C(c1c[nH]c2ccccc12)C(O)C(c1ccccc1)N1CCOCC1 (centres undefined),-0.2,9.1,-2.7,1.7,0.7
O=c1oc2ccc(C#CC3(O)CCCCC3)cc2cc1-n1cc(-c2ccccn2)nn1,3.2,18.5,-0.2,0.8,51.9*
COc1cccc2c1C(=O)c1c(O)c3c(c(O)c1C2=O)C[C@](O)(C(C)=O)C[C@H]3O[C@@H]1C[C@@H](N)[C@@H](O)[C@@H](C)O1,21.2*,8.0,-8.0,16.3,8.8
Cc1[nH]n(-c2ccccc2)c(=O)c1N=Nc1nccs1,-0.6,41.9*,-2.4,10.3,7.8
Cc1cc(F)ccc1-c1cc(C(=O)NCc2ccc(C(F)(F)F)cc2)[nH]n1,.,55.5*,.,.,70.5*
COc1ccc(C(O)c2nc(-c3cc4ccccc4o3)cs2)cc1 (centres undefined),.,31.5,.,.,49.3*
Cc1ccc(S(=O)(=O)NNC(=S)NCCc2ccccc2)cc1,0.6,34.9,-9.0,0.0,-22.2
O=C(/C=C/c1cccc(Cl)c1)c1ccc([N+](=O)[O-])o1,1.3,57.4*,0.6,1.0,43.3
CC(C)c1csc(CN2CCN(Cc3ccc(F)c(F)c3)C(CCO)C2)n1 (centres undefined),1.3,2.2,-8.8,0.4,-6.8
O=[N+]([O-])c1ccc(C(=S)N2CCC(Cc3ccccc3)CC2)cc1,0.4,3.5,-2.4,-1.8,53.2*
CN(C(=O)c1ccc(NC(=O)Cc2ccc([N+](=O)[O-])cc2)cc1)C1CCCC1,21.4*,48.2*,-12.3,21.9*,38.5
CCOC(=O)CSc1ccc2ccccc2n1,-0.8,0.9,2.8,-0.4,-15.3
COc1ccc(N(C)S(=O)(=O)c2cccc(C(=O)OCC(=O)NCc3ccccc3OC)c2)cc1,4.1,10.7,-6.1,3.5,56.7*
Fc1ccc2[nH]c3c(N4CCN(c5ccccc5)CC4)ncnc3c2c1,10.8,21.7,-32.6,15.1,56.7*
O=[N+]([O-])c1ccc(N2CCN(Cc3ccccc3)CC2)c2c1no[n+]2[O-],.,13.5,.,.,62.9*
O=C1NC[C@H](c2ccccc2)OC(=O)[C@H](Cc2ccc(F)cc2)C/C=C\C[C@H]1CC(=O)N(CCO)Cc1ccccc1,1.0,38.2*,-7.9,-1.2,81.5*
O=C(c1cc(-c2ccccc2Cl)nc2ccccc12)N1CCC1,-1.2,1.1,-10.6,-0.5,11.6
CCCCn1c(SCC(=O)OCC)nnc1-c1ccoc1C,1.2,10.5,-11.3,0.8,-1.2
CC(C)Oc1cc(F)ccc1-c1cc(C(=O)Nc2ccccc2)[nH]n1,.,0.1,.,.,54.2*

# High-throughput results: PubChem, The Scripps Research Institute Molecular Screening Center
